From article PMC4855835 (Chemical communications (Cambridge, England), 2016)

Experiments:
[1] = system: sarcoma osteogenic (Saos-2) cells; experiment: Cell viability of Saos-2 cells treated with precursors; assay type: cell-based, human; settings: for concentration at which Saos-2 cells are inhibited: Fig. 4A and Fig. S6; for inhibitory activity at pH 8.0: hydrolysis of ester bond (Fig. S8)
Outline: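 Saos-2 osteosarcoma cells, which overexpress alkaline phosphatase, were exposed to a range of test compound (phosphorylated peptide precursor) concentrations for 48 h. Viability was plotted as log-dose response curves, and IC90 was taken at 48 h. Human marrow stromal HS-5 cells served as the normal-cell comparison.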

[2] = Hydrogelation assay of self-assembly in water upon ALP addition; assay type: physicochemical; settings: 1 mM, pH 7.4, ALP 3U/mL
Outline: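 Self-assembly was screened by hydrogelation: the test compound at 1 mM in water, pH 7.4, was given alkaline phosphatase at 3 U/mL. The resulting state (gel, suspension or increased viscosity) was judged by eye. Nanostructures formed under the same conditions were imaged by TEM after 24 h.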

[3] = system: Saos-2 cells; experiment: Saos-2 cell viability with co-incubated ALP inhibitors or cell death inhibitors; assay type: cell-based, human; settings: 48h; for effect of pan-caspase inhibitor zVAD-fmk on death of treated Saos-2 cells: 1p 20 μM, 2p 50 μM, 3p 20 μM, zVAD-fmk 45 μM; for effect of L-Phe on viability of treated Saos-2 cells / effect of levamisole on viability of treated Saos-2 cells: 1p 50 μM, 3p 50 μM, 2p 200 μM; for effect of L-Phe on viability of treated Saos-2 cells: L-Phe 1 mM; for effect of levamisole on viability of treated Saos-2 cells: levamisole 1 mM; for effect of necroptosis inhibitor Nec-1 on death of treated Saos-2 cells: Nec-1 50 μM
Outline: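 Saos-2 cells were treated for 48 h with test compound plus an inhibitor. ALP inhibitors were levamisole 1 mM (tissue-nonspecific ALP) or L-phenylalanine 1 mM (placental ALP), with test compound at 50 or 200 µM. Death-pathway inhibitors were pan-caspase zVAD-fmk 45 µM or Nec-1 50 µM. Read-out was cell viability.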

[4] = Static light scattering; assay type: physicochemical; settings: pH7.4 PBS buffer, before ALP
Outline: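 Static light scattering was measured on test compound solutions (12.5–50 µM) in pH 7.4 PBS, before and 24 h after adding alkaline phosphatase (2 U/mL). Scattering angle was 30 degrees; read-out was scattered intensity.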

[5] = system: sarcoma osteogenic (Saos-2) cells; settings: read-out: IC50 of carboplatin; 72 h; cited from earlier work

SMILES | concentration at which Saos-2 cells are inhibited [1] | inhibitory activity at pH 8.0 [1] | state of the solution after addition of ALP [2] | effect of pan-caspase inhibitor zVAD-fmk on death of treated Saos-2 cells [3] | effect of L-Phe on viability of treated Saos-2 cells [3] | effect of levamisole on viability of treated Saos-2 cells [3] | effect of necroptosis inhibitor Nec-1 on death of treated Saos-2 cells [3] | aggregation behaviour by SLS at 50 μM [4] | IC50 [5] [µM]
CNC(=O)[C@@H](Cc1ccc(OP(=O)(O)O)cc1)NC(=O)[C@@H](Cc1ccccc1)NC(=O)[C@@H](Cc1ccccc1)NC(=O)Cc1ccc2ccccc2c1 [1p] | ≥ 50 µM | remains | turns into a hydrogel | only slightly protects | unable to rescue the cells | increases the cell viability | significantly protects | starts to aggregates | –
NNC(=O)[C@@H](Cc1ccc(OP(=O)(O)O)cc1)NC(=O)[C@@H](Cc1ccccc1)NC(=O)[C@@H](Cc1ccccc1)NC(=O)Cc1ccc2ccccc2c1 [2p] | ≥ 50 µM | – | turns into a hydrogel | only slightly protects | unable to rescue the cells | increases the cell viability | significantly protects | – | –
COC(=O)[C@@H](Cc1ccc(OP(=O)(O)O)cc1)NC(=O)[C@@H](Cc1ccccc1)NC(=O)[C@@H](Cc1ccccc1)NC(=O)Cc1ccc2ccccc2c1 [3p] | ≥ 50 µM | decreases | forms a suspension | only slightly protects | unable to rescue the cells | increases the cell viability | significantly protects | – | –
O=C(Cc1ccc2ccccc2c1)N[C@H](Cc1ccccc1)C(=O)N[C@H](Cc1ccccc1)C(=O)N[C@H](Cc1ccc(OP(=O)(O)O)cc1)C(=O)O [4p] | about 500 μM | – | becomes more viscous | – | – | – | – | – | –
N.N.O=C([O-])C1(C(=O)[O-])CCC1.[Pt+2] [carboplatin] | – | – | – | – | – | – | – | – | 198
